Experimental data reported in ChEMBL document CHEMBL1132311, “Design and synthesis of isoxazoline derivatives as factor Xa inhibitors. 1” (J Med Chem, 1999).

Legend:
[1] = molecular target: Coagulation factor X (Homo sapiens, UniProt P00742); experiment: Binding affinity to purified human coagulation factor Xa (FXa)
[2] = molecular target: Prothrombin (Homo sapiens, UniProt P00734); experiment: The binding affinity towards thrombin obtained from human purified enzymes.
[3] = molecular target: T1, Serine protease 1 (Homo sapiens, UniProt P07477); experiment: The binding affinity was measured towards human purified trypsin
In short: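 Human purified enzymes, microtiter format; 0.1 M sodium phosphate, 0.2 M NaCl, 0.5% PEG 6000, pH 7.0. Compound at 10 to 0.00316 µM (eight half-log steps). Absorbance at 405 nm read for 30 min; rates vs uninhibited controls give % activity, Ki calculated from substrate concentration and Km. Duplicate runs with the same internal standards.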

[4] = species: Oryctolagus cuniculus; experiment: The ID50 value was the 50% inhibition of thrombus formation was measured on rabbits; format: functional
In short: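 New Zealand rabbits (2-4 kg) under ketamine (50 mg/kg im) plus xylazine (10 mg/kg im). Femoral artery-vein shunt containing silk thread. Compound or saline vehicle given as continuous iv infusion via jugular vein, starting 1 h before shunt flow and continuing throughout (100 min).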

[5] = molecular target: T1, Serine protease 1; experiment: The binding affinity was measured on trypsin obtained from Human purified enzymes
In short: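 Inhibition constant against human purified trypsin, in 0.1 M sodium phosphate with 0.2 M NaCl and 0.5% PEG 6000, pH 7.0. Eight inhibitor levels were run, 10 down to 0.00316 µM. Absorbance was read at 405 nm for 30 min. Ki was derived from % activity relative to uninhibited rates using Km and substrate concentration. Duplicate runs alongside internal standards.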

Sequence of Coagulation factor X (P00742 41-179 limits assumed): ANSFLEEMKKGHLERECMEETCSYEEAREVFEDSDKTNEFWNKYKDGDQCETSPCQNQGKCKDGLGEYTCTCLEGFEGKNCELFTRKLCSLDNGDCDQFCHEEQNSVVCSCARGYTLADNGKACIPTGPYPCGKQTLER
Sequence of Coagulation factor X (P00742 235-488 limits assumed): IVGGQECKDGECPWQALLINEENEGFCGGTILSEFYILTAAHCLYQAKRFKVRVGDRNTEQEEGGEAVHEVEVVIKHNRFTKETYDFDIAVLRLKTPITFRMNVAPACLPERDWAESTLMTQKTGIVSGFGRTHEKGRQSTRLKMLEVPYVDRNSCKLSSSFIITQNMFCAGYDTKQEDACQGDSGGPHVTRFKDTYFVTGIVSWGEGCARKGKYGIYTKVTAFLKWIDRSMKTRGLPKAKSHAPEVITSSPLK
T1 sequence (P07477 whole entry): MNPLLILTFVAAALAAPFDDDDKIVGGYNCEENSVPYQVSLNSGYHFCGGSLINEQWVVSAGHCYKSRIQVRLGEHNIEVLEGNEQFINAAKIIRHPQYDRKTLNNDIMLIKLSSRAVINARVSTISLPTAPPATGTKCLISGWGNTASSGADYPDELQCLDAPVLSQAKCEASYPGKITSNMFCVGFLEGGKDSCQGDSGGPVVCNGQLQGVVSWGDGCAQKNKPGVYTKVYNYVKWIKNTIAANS

Row | SMILES | Ki [1] | Ki [2] | Ki [3] | ID50 [4] | Ki [5]
1 | COC(=O)CC1(C(=O)Nc2ccc(-c3cccc(C)c3)cc2)CC(c2cccc(C(=N)N)c2)=NO1 (stereo not given) | 240 nM | 2100 nM | – | – | –
2 | COC(=O)CC1(C(=O)Nc2ccc(-c3cccc(OC)c3)cc2)CC(c2cccc(C(=N)N)c2)=NO1 (stereo not given) | 200 nM | 2700 nM | 390 nM | – | –
3 | COC(=O)CC1(C(=O)Nc2ccc(-c3ccccc3C(F)(F)F)cc2)CC(c2cccc(C(=N)N)c2)=NO1 (stereo not given) | 28 nM | 1400 nM | 230 nM | – | –
4 | COC(=O)CC1(C(=O)Nc2ccc(-c3ccccc3S(N)(=O)=O)nc2)CC(c2cccc(C(=N)N)c2)=NO1 (stereo not given) | 19 nM | 10800 nM | 180 nM | – | –
5 | COC(=O)CC1(C(=O)Nc2ccc(-c3ccccc3OC)cc2)CC(c2cccc(C(=N)N)c2)=NO1 (stereo not given) | 62 nM | 2800 nM | 310 nM | – | –
6 | COC(=O)CC1(C(=O)Nc2ccc(-c3ccccc3S(N)(=O)=O)cc2C)CC(c2cccc(C(=N)N)c2)=NO1 (stereo not given) | 8.8 nM | 3100 nM | 300 nM | – | –
7 | COC(=O)CC1(C(=O)Nc2ccc(-c3ccccc3C(=O)OC)cc2)CC(c2cccc(C(=N)N)c2)=NO1 (stereo not given) | 53 nM | 2100 nM | 300 nM | – | –
8 | COC(=O)CC1(C(=O)Nc2ccc(-c3ccccc3S(N)(=O)=O)cc2F)CC(c2cccc(C(=N)N)c2)=NO1 (stereo not given) | 4.2 nM | 3800 nM | 120 nM | – | –
9 | COC(=O)CC1(C(=O)Nc2ccc(-c3cccc(S(N)(=O)=O)c3)cc2)CC(c2cccc(C(=N)N)c2)=NO1 (stereo not given) | 68 nM | 3100 nM | 340 nM | – | –
10 | COC(=O)CC1(C(=O)Nc2ccc(-c3ccccc3S(C)(=O)=O)cc2)CC(c2cccc(C(=N)N)c2)=NO1 (stereo not given) | 4.2 nM | 600 nM | 100 nM | – | –
11 | COC(=O)CC1(C(=O)Nc2ccc(-c3ccccc3)cc2)CC(c2cccc(C(=N)N)c2)=NO1 (stereo not given) | 220 nM | 3500 nM | 470 nM | – | –
12 | COC(=O)CC1(C(=O)Nc2ccc(-c3ccccc3C)cc2)CC(c2cccc(C(=N)N)c2)=NO1 (stereo not given) | 210 nM | 1800 nM | 390 nM | – | –
13 | COC(=O)CC1(C(=O)Nc2ccc(-c3ccccc3SC)cc2)CC(c2cccc(C(=N)N)c2)=NO1 (stereo not given) | 66 nM | 1200 nM | 260 nM | – | –
14 | COC(=O)CC1(C(=O)Nc2ccc(-c3cccc(C(F)(F)F)c3)cc2)CC(c2cccc(C(=N)N)c2)=NO1 (stereo not given) | 240 nM | 1200 nM | 570 nM | – | –
15 | COC(=O)CC1(C(=O)Nc2ccc(-c3ccccc3S(N)(=O)=O)cc2)CC(c2cccc(C(=N)N)c2)=NO1.O=C(O)C(F)(F)F (racemic) | – | – | 121 nM | 0.6 µM/h/kg | –
16 | COC(=O)CC1(C(=O)Nc2ncc(-c3ccccc3S(N)(=O)=O)cn2)CC(c2cccc(C(=N)N)c2)=NO1.O=C(O)C(F)(F)F (racemic) | – | – | – | 0.4 µM/h/kg | –
17 | COC(=O)CC1(C(=O)Nc2ccc(-c3ccccc3S(N)(=O)=O)cn2)CC(c2cccc(C(=N)N)c2)=NO1.O=C(O)C(F)(F)F (racemic) | 0.96 nM | – | 25 nM | 0.3 µM/h/kg | –
18 | COC(=O)CC1(C(=O)Nc2ccc(-c3ccccc3S(N)(=O)=O)cc2)CC(c2cccc(C(=N)N)c2)=NO1.O=C(O)C(F)(F)F (single isomer, unassigned; (+)) | – | > 21000 nM | 300 nM | 2 µM/h/kg | –
19 | COC(=O)CC1(C(=O)Nc2ccc(-c3ccccc3S(N)(=O)=O)cn2)CC(c2cccc(C(=N)N)c2)=NO1.O=C(O)C(F)(F)F (single isomer, unassigned; (+)) | 7 nM | 18000 nM | 130 nM | 0.6 µM/h/kg | –
20 | CC(=O)N[C@H](Cc1ccccc1)C(=O)N1CCC[C@@H]1C(=O)NC(CCCN=C(N)N)B(O)O (single isomer, unassigned; (-)) | 40 nM | – | – | – | 55 nM
21 | COC(=O)CC1(C(=O)Nc2ccc(-c3ccccc3S(N)(=O)=O)cc2)CC(c2cccc(C(=N)N)c2)=NO1.O=C(O)C(F)(F)F (single isomer, unassigned; (-)) | – | 2400 nM | 98 nM | 0.2 µM/h/kg | –
22 | COC(=O)CC1(C(=O)Nc2ncc(-c3ccccc3S(N)(=O)=O)cn2)CC(c2cccc(C(=N)N)c2)=NO1.O=C(O)C(F)(F)F (single isomer, unassigned; (-)) | 2.3 nM | 8900 nM | 170 nM | 0.15 µM/h/kg | –
23 | COC(=O)CC1(C(=O)Nc2ccc(-c3ccccc3S(N)(=O)=O)cn2)CC(c2cccc(C(=N)N)c2)=NO1.O=C(O)C(F)(F)F (single isomer, unassigned; (-)) | 0.83 nM | 2900 nM | 17 nM | 0.26 µM/h/kg | –
24 | COC(=O)CC1(C(=O)Nc2ccc(-c3ccccc3S(N)(=O)=O)cn2)CC(c2cccc(C(=N)N)c2)=NO1 (stereo in doubt; 30) | 0.96 nM | – | 25 nM | – | –
25 | COC(=O)CC1(C(=O)Nc2ncc(-c3ccccc3S(N)(=O)=O)cn2)CC(c2cccc(C(=N)N)c2)=NO1 (stereo in doubt; 31) | – | 14000 nM | 336 nM | – | –
26 | COC(=O)CC1(C(=O)Nc2ncc(-c3ccccc3S(N)(=O)=O)cn2)CC(c2cccc(C(=N)N)c2)=NO1.O=C(O)C(F)(F)F (stereo in doubt; 34(+)) | 12 nM | > 21000 nM | 710 nM | >1.5 µM/h/kg | –
